{"source": "ChEMBL document CHEMBL1153988", "about": "(J Med Chem, 2009)", "key": {"Mus musculus [1]": {"test_system": "Mus musculus", "assay": "Anticonvulsant activity in CF1 albino mouse assessed as protection against maximal electroshock-induced seizures at 300 mg/kg, ip after 4 hrs", "format": "functional, organism-based", "design": "dose 300 mg/kg", "summary_of_the_method": "(§1)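 Adult male CF no. 1 albino mice (18-25 g). Test compound suspended in 0.5% methylcellulose and given intraperitoneally at 0.01 mL/g body weight. Maximal electroshock challenge at the stated time. Read-out is the number of animals protected over the number tested; neurotoxicity is scored in parallel.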"}, "Mus musculus [2]": {"test_system": "Mus musculus", "assay": "Anticonvulsant activity in CF1 albino mouse assessed as protection against scMet-induced seizures at 30 mg/kg, ip after 0.5 hrs", "format": "functional, organism-based", "design": "dose 30 mg/kg", "summary_of_the_method": "(§2)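 Adult male CF no. 1 albino mice (18-25 g) dosed intraperitoneally with compound suspended in 0.5% methylcellulose (0.01 mL/g). Convulsant challenge given subcutaneously as a 0.85% pentylenetetrazol solution in 0.9% saline. Read-out is animals protected over animals tested, with neurotoxicity scored in parallel.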"}, "Mus musculus [3]": {"test_system": "Mus musculus", "assay": "Anticonvulsant activity in CF1 albino mouse assessed as protection against scMet-induced seizures at 30 mg/kg, ip after 4 hrs", "format": "functional, organism-based", "design": "dose 30 mg/kg", "summary_of_the_method": "as §2"}, "Mus musculus [4]": {"test_system": "Mus musculus", "assay": "Anticonvulsant activity in CF1 albino mouse assessed as protection against scMet-induced seizures at 100 mg/kg, ip after 4 hrs", "format": "functional, organism-based", "design": "dose 100 mg/kg", "summary_of_the_method": "as §2"}, "Mus musculus [5]": {"test_system": "Mus musculus", "assay": "Anticonvulsant activity in CF1 albino mouse assessed as protection against scMet-induced seizures at 300 mg/kg, ip after 4 hrs", "format": "functional, organism-based", "design": "dose 300 mg/kg", "summary_of_the_method": "as §2"}, "Rattus norvegicus [6]": {"test_system": "Rattus norvegicus", "assay": "Anticonvulsant activity in albino Sprague-Dawley rat assessed as protection against maximal electroshock-induced seizures at 50 mg/kg, po after 4 hrs", "format": "functional, organism-based", "design": "dose 50 mg/kg", "summary_of_the_method": "(§3)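 Adult male Sprague-Dawley albino rats (100-150 g) dosed orally with compound suspended in 0.5% methylcellulose (0.04 mL per 10 g). Maximal electroshock challenge at the stated time. Protection is scored in 25% steps as the fraction of animals protected, with neurotoxicity recorded in parallel.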"}, "Rattus norvegicus [7]": {"test_system": "Rattus norvegicus", "assay": "Anticonvulsant activity in albino Sprague-Dawley rat assessed as protection against maximal electroshock-induced seizures at 50 mg/kg, po after 1 hr", "format": "functional", "summary_of_the_method": "as §3"}, "Mus musculus [8]": {"test_system": "Mus musculus", "assay": "Anticonvulsant activity in CF1 albino mouse assessed as protection against maximal electroshock-induced seizures at 400 mg/kg, ip", "format": "functional, organism-based", "design": "dose 400 mg/kg", "summary_of_the_method": "as §1"}, "Mus musculus [9]": {"test_system": "Mus musculus", "assay": "Anticonvulsant activity in CF1 albino mouse assessed as protection against scMet-induced seizures at 100 mg/kg, ip", "format": "functional, organism-based", "design": "dose 100 mg/kg", "summary_of_the_method": "as §2"}, "Mus musculus [10]": {"test_system": "Mus musculus", "assay": "Anticonvulsant activity in CF1 albino mouse assessed as protection against 44 mA-current-induced seizure at 25 mg/kg, ip by 6Hz psychomotor seizure test", "format": "functional, organism-based", "design": "dose 25 mg/kg", "summary_of_the_method": "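6 Hz psychomotor seizure test in male CF no. 1 mice, with compound given ip as a 0.5% methylcellulose suspension. Groups of 8 animals per dose. The 32 mA test used 25, 70 and 130 mg/kg; the 44 mA test used 25, 50, 75 and 100 mg/kg. ED50 and 95% confidence interval were obtained by probit analysis.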"}, "Rattus norvegicus [11]": {"species_on_record": "Rattus norvegicus", "assay": "Protective index, ratio of TD50 for albino Sprague-Dawley rat to ED50 for scMet-induced albino Sprague-Dawley rat seizure model", "format": "functional", "summary_of_the_method": "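Protective index is the rat TD50 (minimal motor impairment) divided by the ED50 in the MES or sc pentylenetetrazol test. Male Sprague-Dawley rats were dosed orally in 0.5% methylcellulose, and both values came from probit analysis.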"}, "Mus musculus [12]": {"test_system": "Mus musculus", "assay": "Anticonvulsant activity in ip dosed CF1 albino mouse assessed as protection against 32 mA current-induced seizure by 6Hz psychomotor seizure test", "format": "functional", "summary_of_the_method": "(§4)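 In the 6 Hz psychomotor seizure test, male CF no. 1 albino mice (18-25 g) received the compound ip in 0.5% methylcellulose. Stimulation was at 32 or 44 mA. Doses were varied to give 3-4 points between 0% and 100% protection, and ED50 with 95% confidence interval came from probit analysis.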"}, "Mus musculus [13]": {"species_on_record": "Mus musculus", "assay": "Protective index, ratio of TD50 for CF1 albino mouse to ED50 for 32 mA current-induced CF1 albino mouse seizure model", "format": "functional", "summary_of_the_method": "(§5)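 Protective index is the mouse TD50 (minimal motor impairment) divided by the 6 Hz test ED50 at 32 or 44 mA. Male CF no. 1 mice were dosed ip in 0.5% methylcellulose, and values came from probit analysis.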"}, "Mus musculus [14]": {"test_system": "Mus musculus", "assay": "Anticonvulsant activity in ip dosed CF1 albino mouse assessed as protection against 44 mA-current-induced seizure by 6Hz psychomotor seizure test", "format": "functional", "summary_of_the_method": "as §4"}, "Mus musculus [15]": {"species_on_record": "Mus musculus", "assay": "Protective index, ratio of TD50 for CF1 albino mouse to ED50 for 44 mA-current-induced CF1 albino mouse seizure model", "format": "functional", "summary_of_the_method": "as §5"}, "Rattus norvegicus [16]": {"test_system": "Rattus norvegicus", "assay": "Anticonvulsant activity in albino Sprague-Dawley rat assessed as protection against scMet-induced seizures at 2 mg/kg, po", "format": "functional, organism-based", "design": "dose 2 mg/kg", "summary_of_the_method": "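Oral dosing of male Sprague-Dawley rats (100-150 g) with compound in 0.5% methylcellulose. Convulsant challenge given subcutaneously as a 2.82% pentylenetetrazol solution in 0.9% saline. Groups of about 8 rats per dose. For quantitation, doses spanning 0% to 100% protection were fitted by probit analysis to give ED50 with 95% confidence interval.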"}, "Mus musculus [17]": {"test_system": "Mus musculus", "assay": "Teratogenic effect in SWV mouse assessed as number of litters at 671 mg/kg, ip administered on morning of day 8 of gestation", "format": "toxicity, organism-based", "design": "dose 671 mg/kg, route intraperitoneal", "conditions": "in vivo", "summary_of_the_method": "(§6)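 Inbred SWV mouse strain highly susceptible to VPA-induced neural tube defects. Each dam received a single ip injection on gestation day 8.5, dosed within 1.8-4.2 mmol/kg, against a control of 25% aqueous Cremophor EL. Groups were compared with the control, and with the matched VPA sodium-salt dose, by Fisher's exact test (p < 0.05).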"}, "Mus musculus [18]": {"test_system": "Mus musculus", "assay": "Teratogenic effect in SWV mouse assessed as number of litters at 336 mg/kg, ip administered on morning of day 8 of gestation", "format": "toxicity, organism-based", "design": "dose 336 mg/kg, route intraperitoneal", "conditions": "in vivo", "summary_of_the_method": "as §6"}, "Mus musculus [19]": {"test_system": "Mus musculus", "assay": "Teratogenic effect in SWV mouse assessed as number of implants at 502 mg/kg, ip administered on morning of day 8 of gestation", "format": "toxicity, organism-based", "design": "dose 502 mg/kg, route intraperitoneal", "conditions": "in vivo", "summary_of_the_method": "as §6"}, "Mus musculus [20]": {"test_system": "Mus musculus", "assay": "Teratogenic effect in SWV mouse assessed as resorptions at 671 mg/kg, ip administered on morning of day 8 of gestation", "format": "toxicity, organism-based", "design": "dose 671 mg/kg, route intraperitoneal", "conditions": "in vivo", "summary_of_the_method": "as §6"}, "Mus musculus [21]": {"test_system": "Mus musculus", "assay": "Teratogenic effect in SWV mouse assessed as resorptions at 336 mg/kg, ip administered on morning of day 8 of gestation", "format": "toxicity, organism-based", "design": "dose 336 mg/kg, route intraperitoneal", "conditions": "in vivo", "summary_of_the_method": "as §6"}, "Mus musculus [22]": {"test_system": "Mus musculus", "assay": "Teratogenic effect in SWV mouse assessed as live fetuses at 671 mg/kg, ip administered on morning of day 8 of gestation", "format": "toxicity, organism-based", "design": "dose 671 mg/kg, route intraperitoneal", "conditions": "in vivo", "summary_of_the_method": "as §6"}, "Mus musculus [23]": {"test_system": "Mus musculus", "assay": "Teratogenic effect in SWV mouse assessed as live fetuses at 502 mg/kg, ip administered on morning of day 8 of gestation", "format": "toxicity, organism-based", "design": "dose 502 mg/kg, route intraperitoneal", "conditions": "in vivo"}, "Mus musculus [24]": {"test_system": "Mus musculus", "assay": "Teratogenic effect in SWV mouse assessed as live fetuses at 336 mg/kg, ip administered on morning of day 8 of gestation", "format": "toxicity, organism-based", "design": "dose 336 mg/kg, route intraperitoneal", "conditions": "in vivo"}, "Mus musculus [25]": {"test_system": "Mus musculus", "assay": "Teratogenic effect in SWV mouse assessed as number of dead fetuses at 502 mg/kg, ip administered on morning of day 8 of gestation", "format": "toxicity, organism-based", "design": "dose 502 mg/kg, route intraperitoneal", "conditions": "in vivo", "summary_of_the_method": "as §6"}, "Mus musculus [26]": {"test_system": "Mus musculus", "assay": "Anticonvulsant activity in CF1 albino mouse assessed as protection against maximal electroshock-induced seizures at 30 mg/kg, ip after 0.5 hrs", "format": "functional, organism-based", "design": "dose 30 mg/kg", "summary_of_the_method": "as §1"}, "Mus musculus [27]": {"test_system": "Mus musculus", "assay": "Anticonvulsant activity in CF1 albino mouse assessed as protection against maximal electroshock-induced seizures at 100 mg/kg, ip after 0.5 hrs", "format": "functional, organism-based", "design": "dose 100 mg/kg", "summary_of_the_method": "as §1"}, "Mus musculus [28]": {"test_system": "Mus musculus", "assay": "Anticonvulsant activity in CF1 albino mouse assessed as protection against maximal electroshock-induced seizures at 300 mg/kg, ip after 0.5 hrs", "format": "functional, organism-based", "design": "dose 300 mg/kg", "summary_of_the_method": "as §1"}, "Mus musculus [29]": {"test_system": "Mus musculus", "assay": "Anticonvulsant activity in CF1 albino mouse assessed as protection against maximal electroshock-induced seizures at 150 mg/kg, ip after 0.5 hrs", "format": "functional, organism-based", "design": "dose 150 mg/kg", "summary_of_the_method": "as §1"}}, "note": "The source made the active and inactive calls. The calls are words filed in the database; no cut-off is given here.", "data": [{"smiles": "CC1(C)C(C)(C)C1(F)C(N)=O", "values": [{"measurement": "Activity", "setting": "Mus musculus [1]", "value": "Non-toxic"}, {"measurement": "Activity", "setting": "Mus musculus [2]", "value": "Non-toxic"}, {"measurement": "Activity", "setting": "Mus musculus [3]", "value": "Non-toxic"}, {"measurement": "Activity", "setting": "Mus musculus [4]", "value": "Non-toxic"}, {"measurement": "Activity", "setting": "Mus musculus [5]", "value": "Non-toxic"}, {"measurement": "Activity", "setting": "Rattus norvegicus [6]", "value": "inactive"}, {"measurement": "Activity", "setting": "Rattus norvegicus [7]", "value": "inactive"}, {"measurement": "Activity", "setting": "Mus musculus [8]", "value": "Active"}, {"measurement": "Activity", "setting": "Mus musculus [9]", "value": "Active"}, {"measurement": "Activity", "setting": "Mus musculus [10]", "value": "inactive"}, {"measurement": "PI", "setting": "Rattus norvegicus [11]", "value": 20}, {"measurement": "ED50", "setting": "Mus musculus [12]", "value": 57, "unit": "mg/kg"}, {"measurement": "PI", "setting": "Mus musculus [13]", "value": 2.1}, {"measurement": "ED50", "setting": "Mus musculus [14]", "value": 59, "unit": "mg/kg"}, {"measurement": "PI", "setting": "Mus musculus [15]", "value": 2}, {"measurement": "Activity", "setting": "Rattus norvegicus [16]", "value": "inactive"}, {"measurement": "Activity", "setting": "Mus musculus [17]", "value": 4}, {"measurement": "Activity", "setting": "Mus musculus [18]", "value": 8}, {"measurement": "Activity", "setting": "Mus musculus [19]", "value": 127}, {"measurement": "Activity", "setting": "Mus musculus [20]", "value": 78.2, "unit": "%"}, {"measurement": "Activity", "setting": "Mus musculus [21]", "value": 9.8, "unit": "%"}, {"measurement": "Activity", "setting": "Mus musculus [22]", "value": 21.8, "unit": "%"}, {"measurement": "Activity", "setting": "Mus musculus [23]", "value": 73.2, "unit": "%"}, {"measurement": "Activity", "setting": "Mus musculus [24]", "value": 90.2, "unit": "%"}, {"measurement": "Activity", "setting": "Mus musculus [25]", "value": 0}, {"measurement": "Activity", "setting": "Mus musculus [26]", "value": "Non-toxic"}, {"measurement": "Activity", "setting": "Mus musculus [27]", "value": "Non-toxic"}, {"measurement": "Activity", "setting": "Mus musculus [28]", "value": "Toxic"}, {"measurement": "Activity", "setting": "Mus musculus [29]", "value": "inactive"}]}]}
